Data on eight molecules can be found in ChEMBL document CHEMBL1140321, “Synthesis and biological evaluation of acyclic 3-[(2-hydroxyethoxy)methyl] analogues of antiviral furo- and pyrrolo[2,3-d]pyrimidine nucleosides” (J Med Chem, 2005).

For orientation: CC50 means the concentration giving 50% cytotoxicity. A higher CC50 goes with better tolerance by the cells. The term pEC50 denotes the EC50 on a negative log10 scale, so that one unit is a factor of ten. Lower therefore signals a high EC50.

Molecules are shown by their SMILES. pEC50: −log10 of the molar value.

Assay [1] deals with HEL. Briefly: Concentration required to inhibit cell proliferation in HEL cells by 50%. The assay is classed as functional. Conditions: Homo sapiens.
Assay [2] concerns HEL. The assay is described as follows: Concentration required to inhibit human cytomegalovirus strain Davis induced cytopathogenicity in HEL cells by 50%. The assay is classed as functional, cell-based. For orientation: Cytopathic effects are the visible damage that an infection or toxin causes in cultured cells.
Assay [3] relates to HEL. The assay is described as follows: Concentration required to inhibit human cytomegalovirus strain AD169 induced cytopathogenicity in HEL cells by 50%. The assay is classed as functional, cell-based.
Assay [4] relates to CCRF-CEM. The assay is described as follows: Concentration required to inhibit human immunodeficiency virus-2 (strain ROD) induced cytopathogenicity in CEM cells by 50%. It is filed as functional, cell-based. The method in brief: (§1)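 Human CEM cells (~3 × 10^5 cells/cm³) were infected with 100 CCID50/mL of HIV-1(IIIB) or HIV-2(ROD) and seeded into wells with compound dilutions. After 4 days at 37 °C, HIV-induced giant-cell formation was examined microscopically and EC50 was taken as the concentration giving 50% inhibition.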

In assay [5] the test system is HEL. Briefly: Concentration required to cause a microscopically visible alteration of cell morphology in HEL cells. It is filed as functional. Conditions: Homo sapiens.
Assay [6] deals with HEL. The assay is described as follows: Concentration required to inhibit herpes simplex virus type 1 induced cytopathogenicity in HEL cells by 50%. The assay is classed as functional, cell-based. The conditions noted are these: Homo sapiens.
Assay [7] has as its system HEL. Briefly: Concentration required to inhibit vaccinia virus induced cytopathogenicity in HEL cells by 50%. It is filed as functional, cell-based. Conditions: Homo sapiens.
Assay [8] has as its system HEL. Briefly: Concentration required to inhibit vesicular stomatitis virus induced cytopathogenicity in HEL cells by 50%. It is filed as functional, cell-based. The conditions noted are these: Homo sapiens.
Assay [9] deals with HEL. The assay is described as follows: Concentration required to inhibit Varicella-Zoster virus (strain 07/1) induced cytopathogenicity in HEL cells by 50%. It is filed as functional, cell-based. The conditions noted are these: Homo sapiens.
Assay [10] concerns CCRF-CEM. Briefly: Concentration required to inhibit human immunodeficiency virus-1 (strain IIIb) induced cytopathogenicity in CEM cells by 50%. The assay is classed as functional, cell-based. The method in brief:
as §1

Assay [11] concerns HEL. Briefly: Concentration required to inhibit Varicella-Zoster virus (strain OKA) induced cytopathogenicity in HEL cells by 50%. The assay is classed as functional, cell-based. The conditions noted are these: Homo sapiens.
Assay [12] concerns HEL. Briefly: Concentration required to inhibit herpes simplex virus type 2 induced cytopathogenicity in HEL cells by 50%. It is filed as functional, cell-based. The conditions noted are these: Homo sapiens.
The subject of assay [13] is HEL. The assay is described as follows: Concentration required to inhibit HEL cell proliferation by 50%. It is filed as functional. The conditions noted are these: Homo sapiens.

In the assay with HEL [1], `CCCCCCCCCCCc1cc2cn(COCCO)c(O)nc-2n1` yielded a CC50 of 41 µM. The pEC50 with HEL [2] was under 4.80; in the assay with HEL [3], under 4.80; with CCRF-CEM [4] it was under 5.00; in the assay on HEL [6], under 4.40; in the assay with HEL [7] it was under 4.40; in the assay with HEL [8] it was under 4.40. The negative-log EC50 (pEC50) in the assay on HEL [9] is 5.00; in the assay with CCRF-CEM [10], under 5.00; in the assay on HEL [11] it was 4.80; in the assay with HEL [12] it was under 4.40. This molecule returned an MCC in the assay on HEL [5] of 80 µM.
`CCCCCC#Cc1cc2cn(COCCO)c(=O)nc2o1` gave a half-maximal cytotoxic concentration (CC50) in the assay on HEL [1] of over 50 µM. Moreover, the negative logarithm of the EC50 (pEC50) in the assay with HEL [2] is 4.24; in the assay on HEL [3], under 4.70; in the assay with CCRF-CEM [4] it was under 4.30; in the assay on HEL [6] it was under 3.70; with HEL [7], under 3.70; with HEL [8], under 3.70. The pEC50 was under 4.30 with HEL [9], under 4.30 in the assay with CCRF-CEM [10], under 4.30 in the assay with HEL [11] and under 3.70 with HEL [12]. This molecule gave an MCC in the assay on HEL [5] of at least 100 µM.
On to `CCCCC#Cc1cc2cn(COCCO)c(=O)nc2o1`, for which the CC50 in the assay on HEL [1] is over 50 µM. In addition, the pEC50 in the assay with HEL [2] was under 4.00; in the assay with HEL [3], under 4.00; in the assay with CCRF-CEM [4], under 4.30; with HEL [6] it was under 3.70; in the assay on HEL [7], under 3.70; with HEL [8], under 3.70. The negative logarithm of the EC50 (pEC50) was under 4.30 in the assay on HEL [9], under 4.30 in the assay on CCRF-CEM [10], under 4.30 in the assay on HEL [11] and under 3.70 in the assay with HEL [12]. The MCC in the assay on HEL [5] is over 100 µM.
On to `CCCCCCCCC#Cc1cc2cn(COCCO)c(=O)nc2o1`, for which half-maximal cytotoxicity in the assay on HEL [1] (CC50) was put at 42 µM. Besides, the pEC50 in the assay with HEL [2] is 5.28; with HEL [3] it was under 5.40; in the assay with CCRF-CEM [4] it was under 5.00; in the assay with HEL [6], under 4.40; in the assay on HEL [7] it was under 4.40; with HEL [8], under 4.40. In addition, the negative-log EC50 (pEC50) in the assay on HEL [9] is 5.07; with CCRF-CEM [10] it was under 5.00; in the assay on HEL [11] it was under 5.30; in the assay on HEL [12], under 4.40. The same molecule registered an MCC with HEL [5] of at least 20 µM.
The molecule `CCCCCCCCCC#Cc1cc2cn(COCCO)c(=O)nc2o1` yielded a 50% cytotoxic concentration (CC50) with HEL [1] of over 50 µM. The negative logarithm of the EC50 (pEC50) was 5.28 in the assay with HEL [2]; under 5.40 with HEL [3]; under 5.00 with CCRF-CEM [4]; under 4.40 with HEL [6]; under 4.40 in the assay with HEL [7]; under 4.40 with HEL [8]. Also, the pEC50 in the assay on HEL [9] is 5.15; in the assay on CCRF-CEM [10], under 5.00; in the assay on HEL [11] it was 5.59; in the assay on HEL [12], under 4.40. In the assay on HEL [5], this molecule displayed an MCC of at least 20 µM.
For the molecule `C#Cc1cn(COCCO)c(=O)[nH]c1=O`, the pEC50 with HEL [2] was under 3.40; in the assay with HEL [3], under 3.40; with CCRF-CEM [4] it was under 3.60; with HEL [6] it was under 3.40; with HEL [7], under 3.40; in the assay with HEL [8] it was under 3.40. Besides, the pEC50 is under 3.40 in the assay with HEL [9], under 3.60 with CCRF-CEM [10], under 3.40 with HEL [11] and under 3.40 with HEL [12]. In the assay on HEL [5], this molecule displayed an MCC of over 400 µM. In the assay on HEL [13], this molecule had a CC50 of over 200 µM.
As for `CCCCCCCC#Cc1cc2cn(COCCO)c(=O)nc2o1`, the CC50 in the assay with HEL [1] is over 50 µM. The pEC50 in the assay on HEL [2] is under 4.70; in the assay on HEL [3] it was under 4.70; in the assay on CCRF-CEM [4], under 5.00; in the assay on HEL [6] it was under 4.40; with HEL [7] it was under 4.40; with HEL [8], under 4.40. Further, the negative logarithm of the EC50 (pEC50) in the assay with HEL [9] was under 4.70; in the assay with CCRF-CEM [10] it was under 5.00; in the assay on HEL [11], under 4.70; in the assay with HEL [12] it was under 4.40. The MCC in the assay with HEL [5] came to 200 µM.
`O=c1[nH]c(=O)n([C@H]2C[C@H](O)[C@@H](CO)O2)cc1/C=C/Br` [BRIVUDINE]: the CC50 in the assay on HEL [1] was at least 400 µM. The negative-log EC50 (pEC50) in the assay on HEL [2] was under 4.00; in the assay on HEL [3] it was under 4.00; with CCRF-CEM [4] it was under 4.30; with HEL [6] it was 6.80; with HEL [7], 4.22; in the assay on HEL [8], under 3.30. The pEC50 in the assay with HEL [9] was under 3.97; with CCRF-CEM [10] it was under 4.30; with HEL [11] it was 7.52; with HEL [12] it was 3.52. Further, the MCC in the assay with HEL [5] was over 400 µM.
